Results taken from publication PMC3685407 (Neuropharmacology, 2013).
Like-named read-outs stand apart in the source and are kept apart here.

How the values were obtained:
[1] = system: L-dopa-induced AIMs in parkinsonian rats; details: cited from earlier work
[2] = biological target: human α7 nAChRs (Homo sapiens, UniProt P36544); test: biochemical; assay type: binding
[3] = biological target: human α3β4 nAChRs (Homo sapiens, UniProt P30926+P32297); test: Competition membrane binding
[4] = biological target: muscle nAChRs (Homo sapiens, UniProt P02708+P07510+Q07001); test: biochemical; assay type: binding
Sequence of muscle nAChRs (P07510 23-517): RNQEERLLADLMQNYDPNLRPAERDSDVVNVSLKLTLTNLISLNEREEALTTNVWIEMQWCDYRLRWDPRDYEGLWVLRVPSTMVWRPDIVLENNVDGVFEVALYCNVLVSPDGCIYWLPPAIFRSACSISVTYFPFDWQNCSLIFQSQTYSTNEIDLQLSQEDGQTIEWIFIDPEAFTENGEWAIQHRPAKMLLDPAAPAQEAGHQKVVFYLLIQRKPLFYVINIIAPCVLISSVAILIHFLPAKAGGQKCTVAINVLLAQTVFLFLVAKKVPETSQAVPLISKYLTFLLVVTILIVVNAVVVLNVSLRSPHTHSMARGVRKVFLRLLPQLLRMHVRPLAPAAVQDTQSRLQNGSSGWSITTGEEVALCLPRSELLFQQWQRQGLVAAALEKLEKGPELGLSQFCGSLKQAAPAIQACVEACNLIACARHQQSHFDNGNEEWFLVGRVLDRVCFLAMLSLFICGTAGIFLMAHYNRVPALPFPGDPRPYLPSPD
Sequence of muscle nAChRs (Q07001 22-517): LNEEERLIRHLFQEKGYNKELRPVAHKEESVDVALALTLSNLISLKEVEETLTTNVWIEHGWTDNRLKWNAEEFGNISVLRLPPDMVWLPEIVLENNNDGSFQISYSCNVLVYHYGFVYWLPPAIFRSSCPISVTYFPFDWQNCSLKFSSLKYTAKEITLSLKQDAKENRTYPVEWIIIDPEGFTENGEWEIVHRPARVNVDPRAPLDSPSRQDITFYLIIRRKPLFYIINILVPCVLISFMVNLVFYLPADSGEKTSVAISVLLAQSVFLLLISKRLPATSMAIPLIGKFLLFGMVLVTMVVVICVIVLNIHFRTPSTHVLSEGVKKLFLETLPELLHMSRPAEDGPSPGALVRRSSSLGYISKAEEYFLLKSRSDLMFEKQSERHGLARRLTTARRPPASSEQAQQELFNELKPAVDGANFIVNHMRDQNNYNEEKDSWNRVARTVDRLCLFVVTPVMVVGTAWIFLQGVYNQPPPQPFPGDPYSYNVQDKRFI
Sequence of muscle nAChRs (P11230 24-501, further chain): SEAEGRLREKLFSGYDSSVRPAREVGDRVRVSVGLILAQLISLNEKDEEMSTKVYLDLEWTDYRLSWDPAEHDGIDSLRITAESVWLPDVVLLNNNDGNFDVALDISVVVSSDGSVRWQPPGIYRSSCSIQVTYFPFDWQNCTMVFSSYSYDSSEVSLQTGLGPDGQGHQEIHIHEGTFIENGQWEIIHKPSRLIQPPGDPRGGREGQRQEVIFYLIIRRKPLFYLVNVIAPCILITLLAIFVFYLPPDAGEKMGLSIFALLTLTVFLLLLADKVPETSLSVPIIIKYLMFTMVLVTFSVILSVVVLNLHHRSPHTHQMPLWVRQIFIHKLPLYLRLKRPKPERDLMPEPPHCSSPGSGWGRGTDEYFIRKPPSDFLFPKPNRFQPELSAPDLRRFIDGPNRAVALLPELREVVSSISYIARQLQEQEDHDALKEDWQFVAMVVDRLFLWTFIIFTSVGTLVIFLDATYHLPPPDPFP
Sequence of muscle nAChRs (P02708 21-457): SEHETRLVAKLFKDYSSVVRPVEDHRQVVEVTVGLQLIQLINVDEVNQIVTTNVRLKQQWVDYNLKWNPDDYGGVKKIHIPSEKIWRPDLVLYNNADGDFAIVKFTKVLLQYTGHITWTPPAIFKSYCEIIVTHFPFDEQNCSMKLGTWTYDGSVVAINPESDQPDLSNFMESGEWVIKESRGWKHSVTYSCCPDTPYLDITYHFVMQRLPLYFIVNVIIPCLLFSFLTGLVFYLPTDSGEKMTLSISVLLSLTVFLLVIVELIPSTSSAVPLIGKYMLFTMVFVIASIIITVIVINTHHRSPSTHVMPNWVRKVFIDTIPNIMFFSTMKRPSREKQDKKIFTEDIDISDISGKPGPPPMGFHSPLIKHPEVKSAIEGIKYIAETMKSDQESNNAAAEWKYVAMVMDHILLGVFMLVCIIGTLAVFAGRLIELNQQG

[5] = system: L-dopa-induced AIMs in 6-OHDA lesioned rats; test: L-dopa-induced AIMs in rats with severe unilateral 6-OHDA lesion; assay type: in vivo, rat; details: for AIM subtypes significantly affected by nAChR compounds: axial, oral, forelimb AIMs; for AIM subtypes significantly affected by nAChR compounds / Decrease in total AIM scores: severe dopaminergic lesion; for Decrease in total AIM scores: maximal decrease over the treatment periods, L-dopa 6 or 8 mg/kg plus benserazide 15 mg/kg sc; for Reduction in L-dopa-induced AIMs: range over the series, rats with severe nigrostriatal damage; for Total AIMs score: summary table, L-dopa 6 or 8 mg/kg plus benserazide, group not stated
[6] = system: ^3H-dopamine release from rat striatal synaptosomes; details: read-out: EC50 for 3H-dopamine release; rat striatum; ref Zwart et al., 2008; cited from earlier work
[7] = system: L-dopa-induced AIMs in 6-OHDA lesioned rats; details: cited from earlier work
[8] = system: L-dopa-induced dyskinesias in Parkinson’s disease patients; details: small clinical trial, ref http://www.neuraltus.com/pages/news.html; cited from earlier work
[9] = system: forelimb use asymmetry in 6-OHDA lesioned rats; test: Limb use asymmetry test; assay type: in vivo, rat; details: for % Contralateral limb use, nAChR compound: 5 min period, mean ± S.E.M of 5–9 rats
How it was run: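 Unilateral intracranial 6-OHDA lesions in rats (230–250 g). Forelimb use was rated over 5 min, once before and once 60 min after sc L-dopa plus benserazide (8.0 or 6.0 mg/kg plus 15 mg/kg, depending on study). The read-out was % contralateral limb use. Test compound was given by minipump or sc injection. In one study, testing was 4 wk after L-dopa treatment began.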

[10] = rats with severe dopaminergic lesions, ref Bordia et al., 2010

Sequence of human α7 nAChRs (P36544 23-502): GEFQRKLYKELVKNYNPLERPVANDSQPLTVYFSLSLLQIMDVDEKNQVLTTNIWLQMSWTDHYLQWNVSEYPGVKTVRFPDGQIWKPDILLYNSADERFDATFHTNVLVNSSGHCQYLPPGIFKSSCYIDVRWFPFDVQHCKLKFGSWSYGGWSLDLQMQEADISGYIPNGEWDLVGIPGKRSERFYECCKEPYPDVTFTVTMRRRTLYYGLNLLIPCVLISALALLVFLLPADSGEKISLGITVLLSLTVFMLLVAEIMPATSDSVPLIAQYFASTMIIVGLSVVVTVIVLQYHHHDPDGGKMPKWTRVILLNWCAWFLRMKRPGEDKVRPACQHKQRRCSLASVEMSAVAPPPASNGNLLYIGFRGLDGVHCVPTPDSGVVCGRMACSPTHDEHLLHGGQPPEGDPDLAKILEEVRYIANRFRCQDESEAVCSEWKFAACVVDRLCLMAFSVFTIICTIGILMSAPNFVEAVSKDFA
Sequence of human α3β4 nAChRs (P32297 32-505): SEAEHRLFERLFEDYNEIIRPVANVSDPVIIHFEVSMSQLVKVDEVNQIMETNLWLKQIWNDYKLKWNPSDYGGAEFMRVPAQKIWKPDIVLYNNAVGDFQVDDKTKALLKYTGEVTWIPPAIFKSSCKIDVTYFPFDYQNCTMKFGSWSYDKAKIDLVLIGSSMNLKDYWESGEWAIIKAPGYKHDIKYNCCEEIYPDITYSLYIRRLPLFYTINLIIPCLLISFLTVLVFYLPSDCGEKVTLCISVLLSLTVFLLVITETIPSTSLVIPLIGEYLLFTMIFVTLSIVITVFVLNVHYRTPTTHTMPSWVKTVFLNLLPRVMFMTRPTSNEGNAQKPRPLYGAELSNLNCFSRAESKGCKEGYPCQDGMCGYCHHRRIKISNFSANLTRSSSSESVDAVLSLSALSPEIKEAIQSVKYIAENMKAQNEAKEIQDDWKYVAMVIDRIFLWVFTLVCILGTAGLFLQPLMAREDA
Sequence of human α3β4 nAChRs (P30926 22-498): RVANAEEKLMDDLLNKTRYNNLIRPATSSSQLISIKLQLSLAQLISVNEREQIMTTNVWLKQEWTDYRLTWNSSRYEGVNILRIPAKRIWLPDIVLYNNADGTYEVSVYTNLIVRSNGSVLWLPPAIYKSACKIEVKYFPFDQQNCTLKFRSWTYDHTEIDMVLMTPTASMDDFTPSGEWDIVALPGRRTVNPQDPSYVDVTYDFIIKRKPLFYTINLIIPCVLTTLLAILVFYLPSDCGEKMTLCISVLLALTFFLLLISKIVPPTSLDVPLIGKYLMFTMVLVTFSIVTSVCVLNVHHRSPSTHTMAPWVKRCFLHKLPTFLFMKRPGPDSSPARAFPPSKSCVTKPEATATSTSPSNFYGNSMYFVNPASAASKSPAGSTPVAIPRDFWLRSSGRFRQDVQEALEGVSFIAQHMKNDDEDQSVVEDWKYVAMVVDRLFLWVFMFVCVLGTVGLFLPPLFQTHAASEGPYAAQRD

c1cncc(OC[C@@H]2CCN2)c1 [A85380]
Effect on L-dopa-induced AIMs ([1]; 6-OHDA lesioned rats, ref Huang et al., 2011b): reduced L-dopa-induced AIMs

OCCCCC#Cc1cncc(OC[C@@H]2CCN2)c1 [Sazetidine, 6-(5-(((S)-azetidin-2-yl)methoxy)pyridine-3-yl)hex-5-yn-1-ol]
Ki [2]: 3.3 µM | Ki [3]: 0.03 ± 0.002 µM | Ki [4]: 0.18 ± 0.084 µM | Effect on L-dopa-induced AIMs ([5]; 0.5 mg/kg sc twice daily, L-dopa 8 mg/kg plus benserazide): no effect | Effect on L-dopa-induced AIMs ([5]; 1.0 mg/kg sc twice daily, L-dopa 8 mg/kg plus benserazide, P < 0.05): decline in total, oral and forelimb AIMs | Effect on L-dopa-induced AIMs ([5]; 2.0 mg/kg sc twice daily, compared with 1.0 mg/kg dose, data not shown): Results were similar | AIM subtypes significantly affected by nAChR compounds [5]: Oral = forelimb | Decrease in total AIM scores [5]: 23% | Reduction in L-dopa-induced AIMs [5]: 23–32% | Total AIMs score [5]: ~75 | EC50 [6]: 0.001 µM

CN1CCC[C@H]1c1cccnc1 [Nicotine]
Ki [4]: 3.5 µM | AIM subtypes significantly affected by nAChR compounds [7, 10]: Oral = forelimb | Decrease in total AIM scores [7, 10]: 35% | Total AIMs score [7, 10]: ~75 | Persistence of the effect on L-dopa-induced AIMs with treatment ([1]; study ended at this time, ref Bordia et al., 2008, Bordia et al., 2010): at least 4 months | Effect on L-dopa-induced dyskinesias [8]: reduced several components of L-dopa-induced dyskinesias

CN[C@@H](C)C/C=C/c1cncc(OC)c1 [TC-2696]
Ki ([2]; read-out: Ki α7 nAChRs, membrane binding, 3H-epibatidine, average ± SEM): 85 µM | Effect on L-dopa-induced AIMs ([5]; 1.0 mg/kg/d via minipump, L-dopa 8 mg/kg plus benserazide 15 mg/kg sc): fewer total L-dopa-induced AIMs | Effect on L-dopa-induced AIMs ([5]; […] via minipump, L-dopa 8 mg/kg plus benserazide): results similar to those at the 1.0 mg/kg/d dose of the compound, except for a significant decline in forelimb AIMs | AIM subtypes significantly affected by nAChR compounds [5]: Axial > forelimb | Decrease in total AIM scores [5]: 30% | Reduction in L-dopa-induced AIMs [5]: 23–32% | Total AIMs score [5]: ~75 | % Contralateral limb use, nAChR compound ([9]; OFF L-dopa (before L-dopa)): 3.27 ± 1.5% | % Contralateral limb use, nAChR compound ([9]; ON L-dopa (60 min after L-dopa)): 35.6 ± 13.1% | Effect on parkinsonism (forepaw asymmetry test) ([9]; result in words): no significant effect

CNC1(C)C2CCC(C2)C1(C)C (stereo not shown) [mecamylamine]
Effect on L-dopa-induced AIMs ([1]; parkinsonian rats, ref Bordia et al., 2010): attenuated AIMs

c1cnc2cc3c(cc2n1)[C@@H]1CNC[C@H]3C1 [Varenicline]
Decrease in total AIM scores ([7]; severely lesioned rats, non-significant, ref Huang et al., 2011b): 10% | Total AIMs score ([7]; severely lesioned rats, ref Huang et al., 2011b): ~60
